From PubChem
CHRM1 antagonist: human CHRM1 antagonism | hit rate 1.3% among 360,000 | AID 588852 | CHO-K1 hM1, Fluo-8 calcium fluorescence, ACh EC80 antagonist | P11229 | inhibition, % at 3 µM;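 active means percent inhibition above its own plate's cutoff, namely the mean of that plate's compound wells plus 3 SD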;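 further: peak over basal fluorescence ratio during 140 s after agonist addition; 0% = ACh EC80 plus DMSO and 100% = DMSO alone without agonist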
CHRM1 agonist: agonists of human M1 muscarinic receptor | CHO-K1 hM1, Fluo-8 calcium fluorescence, agonist mode; 0% DMSO, 100% acetylcholine EC100 | activation, % at 3 µM | hit rate 0.33% among 360,000;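 active means activation above the run's mean compound activation plus 3 SD, cut at about 16% in these data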;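 further: peak over basal fluorescence ratio within a 140 s kinetic read after compound addition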
TAAR1 ag: human TAAR1 agonism | activation, % at 3 µM | Q96RJ0 | hit rate 0.99% among 360,000 | CHO RD-HGA16 TAAR1, Fluo-8 calcium fluorescence; vehicle wells 0%, saturating PEA agonist 100% | AID 624467;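 active means activation above the mean activation of all test compounds in the run plus 3 SD, cut at about 38% in these data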
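Benchmarks: low control DMSO, high control PEA (EC100); System: CHO RD-HGA16 cells carrying human TAAR1 plus Gα16; Detection: Fluo-8 fluorescence, 5 s baseline then 140 s kinetic read; Schedule: 17-24 h plating, Fluo-8 75 min 37 °C, 30 min RT; Read-out basis: % activation from peak over basal fluorescence ratio, DMSO-to-PEA scaled.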
M1 PAM: human CHRM1 positive allosteric modulation | CHO-K1 hM1, Fluo-8 calcium fluorescence, ACh EC20; 0% = ACh EC20, 100% = maximal ACh | AID 588819 | P11229 | activation, % at 3 µM | hit rate 0.088% among 360,000; in the data active means activation above about 19%, passing the limit was not always enough
TAAR1 antagonist: antagonists of human TAAR1. inhibition, % at 3 µM. CHO RD-HGA16 TAAR1, Fluo-8 calcium fluorescence, antagonist. hit rate 1.5% among 360,000. AID 624466. Q96RJ0;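 active means inhibition above a per-plate cutoff, the mean inhibition of test compounds on that plate plus 3 SD, cut at about 49% in these data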;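 further: 0% = DMSO plus EC80 beta-PEA response and 100% = DMSO alone without agonist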
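Test system: CHO RD-HGA16 cells bearing hTAAR1 | Reagent: β-PEA, EC80 | Compound dosing: 3 µM, single point | Schedule: Dye loading 75 min at 37 °C, then 30 min room temperature | Signal: Calcium fluorescence with Fluo-8 | Evaluation: Percent inhibition of PEA-evoked calcium signal, max/basal emission ratio | Control set: DMSO-only wells and EC80 β-PEA-stimulated wells | Repeats: Singlicate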
m5-HT2A agonist: activates the mouse 5-HT2A serotonin receptor. AID 624169. hit rate 0.66% among 360,000. P35363. CHO-K1 mHTR2A beta-arrestin complementation, luminescence; percent of 30 µM serotonin response. activation, % at 7.6 µM;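 active means activation above a run cutoff, the mean activation of all tested compounds plus 3 SD, cut at about 14% in these data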;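 further: 0% = plate median of compound wells and 100% = 30 µM serotonin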
Target sequence (P35363 whole entry, looked up): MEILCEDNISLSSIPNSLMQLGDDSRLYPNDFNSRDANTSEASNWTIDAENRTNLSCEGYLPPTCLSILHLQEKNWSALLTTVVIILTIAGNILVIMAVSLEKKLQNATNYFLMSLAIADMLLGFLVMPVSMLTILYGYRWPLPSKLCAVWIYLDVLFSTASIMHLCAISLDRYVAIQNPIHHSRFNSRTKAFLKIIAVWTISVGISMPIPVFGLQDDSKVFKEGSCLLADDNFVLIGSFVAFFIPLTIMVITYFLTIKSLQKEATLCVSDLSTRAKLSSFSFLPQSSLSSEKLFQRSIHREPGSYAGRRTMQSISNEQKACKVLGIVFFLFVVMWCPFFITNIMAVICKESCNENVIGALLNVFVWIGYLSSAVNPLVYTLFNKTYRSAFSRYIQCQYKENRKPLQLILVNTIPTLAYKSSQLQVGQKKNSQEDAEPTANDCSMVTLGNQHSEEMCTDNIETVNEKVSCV
Active calls of the source: *; . = not tested or not shown. Hits are enriched below; roughly 3.9% of the tested compounds scored in any of these assays.

SMILES	CHRM1 antagonist	CHRM1 agonist	TAAR1 ag	M1 PAM	TAAR1 antagonist	m5-HT2A agonist
CCOc1ccc(OCc2ccc(C(=O)N3CCc4ccccc4C3)o2)cc1	-22	4	17	6	1	15*
COCc1ccc(C(=O)N(C)C2CCCN(Cc3ccccc3F)C2)o1 (stereo unspecified)	90*	-5	0	-22	-8	-6
COc1cccc(CNC(=O)CN2C(=O)CSc3ccc(S(=O)(=O)N4CCCC4)cc32)c1	-1	-6	9	3	12	-2
COc1ccccc1NC(=S)NCCc1ccccc1	-6	-5	40*	7	0	1
COc1ccc(-n2c(C)cc(/C=N/Nc3nc(N4CCOCC4)nc(N4CCOCC4)n3)c2C)cc1	21	-6	14	-11	50*	0
C#Cc1ccc([C@@H]2C=C(C(=O)NCc3ccccc3)O[C@H](OCc3ccc(CO)cc3)C2)cc1	11	-6	9	-6	51*	-8
Cc1ccc([C@@H]2CC(=O)[C@@H]3CN(S(=O)(=O)c4ccc(C)cc4)[C@H](c4ccccc4)C[C@@H]3N2S(=O)(=O)c2ccc(Cl)cc2)cc1	-5	-2	1	1	1	10
CCN(CC)CCNC(=O)c1cc(Nc2ccc(OC)c(OC)c2)nc2ccccc12	3	-5	0	0	-20	-1
COC(=O)[C@]12C[C@H](CC(=O)NCCCN3CCCC3=O)C(=O)N(Cc3ccc4c(c3)OCO4)C1=C[C@H](COCc1ccccc1)O[C@@H]2C	.	.	6	.	-31	.
Cc1c(NC(=O)C(C)OC(=O)COc2ccc(C#N)cc2)c(=O)n(-c2ccccc2)n1C (stereo unspecified)	-5	-4	1	7	-52	-13
CC(C)Cn1c(=O)c(C(=O)Nc2ccncc2)c(O)c2ccccc21	99*	-7	-1	-24	-4	0
COc1ccc(CCNc2oc(Cc3ccccc3)nc2C#N)cc1OC	25	-2	2	-11	27	-4
Cc1cc(NC(=O)c2cccnc2Cl)ccc1NC(=O)c1cc2ccccc2o1	-2	-1	40*	7	24	11
CCOc1cc(/C=N/NC(=O)c2cccnc2)ccc1OCc1ccc(C(=O)OC)o1	-5	-3	10	5	9	1
Nc1[nH]c(C(=O)c2ccc(Cl)cc2)c(-c2ccc(Br)cc2)c1C(=O)c1c[nH]c2ccc(F)cc12	.	.	3	.	-24	.
COc1ccc(NC(=O)C2=CC(c3ccc(C)cc3)=NS(=O)(=O)N2C)cc1OC	14	2	4	-14	1	-3
Cc1ccc(Oc2ccc(OCC(=O)Nc3ccncc3)cc2)cc1	40*	1	7	-21	45	2
COc1cccc(/C=C/C(=O)OCC(=O)c2c[nH]c3ccccc23)c1OC	9	-4	11	-11	54*	0
CC(C)(C)NC(=O)C(c1ccccc1)n1c(=O)c(-c2ccco2)nc2ccccc21 (stereo unspecified)	.	.	0	.	1	-1
N#Cc1cc(F)cc(OCCCN2CCC(C(O)(c3ccccc3)c3ccccc3)CC2)c1	.	.	24	.	33	.
O=c1oc2ccc(C#CC3(O)CCCCC3)cc2cc1-n1cc(C2(O)CCCCC2)nn1	4	0	27	-3	53*	2
COC(=O)C[C@@H]1CC[C@@H](NC(C)=O)[C@@H](CO)O1	.	.	1	.	-21	-5
O=C(OCC1CCCN2CCCCC12)c1ccc2c(c1)OCO2 (stereo unspecified)	29*	-9	1	-19	-5	3
CC(C(=O)O)N1CCCCC1 (stereo unspecified)	-17	-2	3	18	-19	4
Cn1c(=O)c(=O)n(C)c2cc(S(=O)(=O)N3CCCC3C(=O)NCc3cccnc3)ccc21 (stereo unspecified)	-9	-5	-1	9	-22	5
Cc1c(C(=O)NCc2ccc(C(C)C)cc2)sc(=O)n1Cc1cccc(F)c1	1	12	48*	7	53*	-2
COc1ccc(OC)c(N(CC(=O)NCCSCc2ccc(C)cc2)S(C)(=O)=O)c1	-19	7	3	21	2	3
